Test results from PMC4629212 (Acta Pharmaceutica Sinica. B, 2015).

What was measured:
HepG-2 cells = experiment: MTT assay of HepG-2 cell viability; type: cell-based, human; details: for Inhibition ratios for HepG-2 cell viability: 10 μmol/L compound, 48 h, mean of three independent experiments; for Effect on HepG-2 cell viability (in words): 10 μmol/L
How it was run: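 HepG-2 cells were kept at 37 °C under 5% CO2 and seeded at 5×10^3 cells/well. After 12 h, test compound was added at 10 µmol/L for 48 h. Viability was read by MTT conversion to purple formazan, and the inhibition rate was calculated against untreated cells set as 100%.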

AChE [1] = biological target: T1, AChE (Electrophorus electricus, UniProt O42275); experiment: biochemical; set-up: species or system Electric Eel; details: for inhibition at 50 µM: 0.25 h, read-out: Inhibition ratios for AChE
T1 sequence (O42275 24-633): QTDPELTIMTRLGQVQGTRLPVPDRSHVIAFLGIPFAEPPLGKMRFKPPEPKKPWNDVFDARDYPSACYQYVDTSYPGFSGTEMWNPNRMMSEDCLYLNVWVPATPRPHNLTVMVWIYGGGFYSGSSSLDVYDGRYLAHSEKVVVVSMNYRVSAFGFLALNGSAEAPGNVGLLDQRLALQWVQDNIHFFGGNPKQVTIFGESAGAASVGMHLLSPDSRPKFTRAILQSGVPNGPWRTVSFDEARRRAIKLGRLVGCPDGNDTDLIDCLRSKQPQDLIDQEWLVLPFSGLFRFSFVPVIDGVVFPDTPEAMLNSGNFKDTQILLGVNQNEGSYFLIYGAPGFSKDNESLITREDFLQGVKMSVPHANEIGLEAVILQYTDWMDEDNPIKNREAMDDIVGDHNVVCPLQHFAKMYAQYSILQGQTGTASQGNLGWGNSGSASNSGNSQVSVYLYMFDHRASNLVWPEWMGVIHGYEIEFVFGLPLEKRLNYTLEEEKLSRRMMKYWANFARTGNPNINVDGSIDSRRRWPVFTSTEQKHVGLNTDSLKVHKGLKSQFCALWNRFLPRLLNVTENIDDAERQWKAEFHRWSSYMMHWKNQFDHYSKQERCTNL

BChE = BChE (Equus caballus, UniProt P81908); experiment: BChE inhibition, modified Ellman method; type: biochemical, equine; details: for inhibition at 50 µM: 0.25 h, read-out: Inhibition ratios for BChE
BChE, sequence (P81908 whole entry): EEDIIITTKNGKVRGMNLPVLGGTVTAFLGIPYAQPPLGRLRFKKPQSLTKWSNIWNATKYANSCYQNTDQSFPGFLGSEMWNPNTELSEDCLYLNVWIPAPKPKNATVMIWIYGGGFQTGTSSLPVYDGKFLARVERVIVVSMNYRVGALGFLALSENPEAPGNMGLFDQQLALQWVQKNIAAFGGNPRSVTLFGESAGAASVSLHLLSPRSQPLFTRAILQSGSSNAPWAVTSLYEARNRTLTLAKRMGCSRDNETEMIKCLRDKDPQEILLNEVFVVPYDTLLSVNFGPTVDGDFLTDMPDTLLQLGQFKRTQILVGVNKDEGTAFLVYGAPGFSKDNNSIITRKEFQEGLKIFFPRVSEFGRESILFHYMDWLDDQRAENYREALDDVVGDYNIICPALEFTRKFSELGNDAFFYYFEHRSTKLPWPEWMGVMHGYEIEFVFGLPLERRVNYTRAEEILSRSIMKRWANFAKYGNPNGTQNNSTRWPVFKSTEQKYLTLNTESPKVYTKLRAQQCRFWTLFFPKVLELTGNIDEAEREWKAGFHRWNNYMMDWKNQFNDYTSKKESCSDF

AChE [2] = biological target: T1, AChE; experiment: Kinetic characterization of AChE inhibition; type: biochemical, Electric Eel; details: Lineweaver–Burk plots
How it was run: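 Acetylthiocholine hydrolysis by AChE was measured at six substrate concentrations in 0.1 mol/L KH2PO4/K2HPO4 buffer, pH 8.0, with DTNB. Test compound was pre-incubated with the enzyme for 15 min at 37 °C before substrate was added. Absorbance was read at 412 nm, and a parallel no-inhibitor control was run.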

[3] = Metal-chelating study by UV-Vis spectrometry; type: physicochemical
How it was run: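 Test compound (20 μmol/L final) was incubated in water for 30 min at room temperature, alone or with CuSO4, FeCl3 or ZnCl2 (each 20 μmol/L final). UV-Vis absorption spectra were then recorded from 200 to 500 nm.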

For CCCCNC(=O)COc1cc(O)c2c(=O)c(-c3ccc(O)cc3)coc2c1 [Compound 4a, N-butyl-2-(5-hydroxy-3-(4-hydroxyphenyl)-4-oxo-4H-chromen-7-yloxy)acetamide], which “Inhibition ratios for HepG-2 cell viability” value (HepG-2 cells) is on record?
Its value is 6.40%.

And the inhibition at 50 µM (AChE [1])?
The inhibition at 50 µM was 7.88 ± 3.58%.

What about the inhibition at 50 µM (BChE) of the same compound?
The inhibition at 50 µM was 1.19 ± 0.59%.

Which results are given for CN(C)CCNC(=O)COc1cc(O)c2c(=O)c(-c3ccc(O)cc3)coc2c1.Cl [Compound 4b, N-(2-(dimethylamino)ethyl)-2-(5-hydroxy-3-(4-hydroxyphenyl)-4-oxo-4H-chromen-7-yloxy)acetamide hydrochloride]?
Effect on HepG-2 cell viability (in words) (HepG-2 cells): no obvious effect on cell viability; Inhibition ratios for HepG-2 cell viability (HepG-2 cells): 1.53%; Inhibition type of AChE (AChE [2]): mixed-type inhibition; IC50 (AChE [1]): 2.75 ± 0.28 µM; inhibition at 50 µM (AChE [1]): 90.4 ± 1.23%; IC50 (BChE): > 50 µM; inhibition at 50 µM (BChE): 26.1 ± 2.52%; Metal-chelating ability (overall) [3]: potent metal-chelating ability; Chelation of Cu^2+ (UV-Vis spectrum change) ([3]; 20 μmol/L compound, 20 μmol/L Cu^2+, in water): poor chelating ability

What does the source list for Cl.NCCCNC(=O)COc1cc(O)c2c(=O)c(-c3ccc(O)cc3)coc2c1 [Compound 4c, N-(3-aminopropyl)-2-(5-hydroxy-3-(4-hydroxyphenyl)-4-oxo-4H-chromen-7-yloxy)acetamide hydrochloride]?
Inhibition ratios for HepG-2 cell viability (HepG-2 cells): 14.57%; inhibition at 50 µM (AChE [1]): 37 ± 2.07%; inhibition at 50 µM (BChE): 13.8 ± 1.05%

Which “Inhibition ratios for HepG-2 cell viability” value (HepG-2 cells) does the source give for Cl.NCCCCNC(=O)COc1cc(O)c2c(=O)c(-c3ccc(O)cc3)coc2c1 [Compound 4d, N-(4-aminobutyl)-2-(5-hydroxy-3-(4-hydroxyphenyl)-4-oxo-4H-chromen-7-yloxy)acetamide hydrochloride] here?
The value was 1.17%.

What about the inhibition at 50 µM (AChE [1]) of the same compound?
The inhibition at 50 µM was 34.5 ± 2.76%.

And the inhibition at 50 µM (BChE)?
The inhibition at 50 µM was 9.02 ± 0.23%.

Which “Inhibition ratios for HepG-2 cell viability” value (HepG-2 cells) does the source give for Cl.O=C(COc1cc(O)c2c(=O)c(-c3ccc(O)cc3)coc2c1)NCCCCN1CCNCC1 [Compound 4e, 2-(5-hydroxy-3-(4-hydroxyphenyl)-4-oxo-4H-chromen-7-yloxy)-N-(4-(piperazin-1-yl)butyl)acetamide hydrochloride] here?
Its value is 8.51%.

What about the inhibition at 50 µM (AChE [1]) of the same compound?
The inhibition at 50 µM was 19.3 ± 1.87%.

What about the inhibition at 50 µM (BChE) of the same compound?
The inhibition at 50 µM was 11.7 ± 0.82%.

Which “Inhibition ratios for HepG-2 cell viability” value (HepG-2 cells) does the source give for Cl.NCCCNCCCNC(=O)COc1cc(O)c2c(=O)c(-c3ccc(O)cc3)coc2c1 [Compound 4f, N-(3-(3-aminopropylamino)propyl)-2-(5-hydroxy-3-(4-hydroxyphenyl)-4-oxo-4H-chromen-7-yloxy)acetamide hydrochloride] here?
Its value is 11.74%.

And the inhibition at 50 µM (AChE [1])?
Its inhibition at 50 µM is 10.2 ± 0.44%.

And the inhibition at 50 µM (BChE)?
The inhibition at 50 µM was 9.52 ± 1.48%.

Which “Inhibition ratios for HepG-2 cell viability” value (HepG-2 cells) does the source give for Cl.NCCCNCCCCNC(=O)COc1cc(O)c2c(=O)c(-c3ccc(O)cc3)coc2c1 [Compound 4g, N-(4-(3-aminopropylamino)butyl)-2-(5-hydroxy-3-(4-hydroxyphenyl)-4-oxo-4H-chromen-7-yloxy)acetamide hydrochloride] here?
The value was 16.72%.

What about the inhibition at 50 µM (AChE [1]) of the same compound?
Its inhibition at 50 µM is 16.5 ± 1.36%.

And the inhibition at 50 µM (BChE)?
Its inhibition at 50 µM is 17.9 ± 2.83%.

With Cl.NCCCCNCCCCNC(=O)COc1cc(O)c2c(=O)c(-c3ccc(O)cc3)coc2c1 [Compound 4h, N-(4-(4-aminobutylamino)butyl)-2-(5-hydroxy-3-(4-hydroxyphenyl)-4-oxo-4H-chromen-7-yloxy)acetamide hydrochloride] as the compound, how does the “Effect on HepG-2 cell viability (in words)” value (HepG-2 cells) read?
Its value is “no obvious effect on cell viability”.

What about the “Inhibition ratios for HepG-2 cell viability” value (HepG-2 cells) of the same compound?
The value was 16.30%.

What about the IC50 (AChE [1]) of the same compound?
The IC50 was 46.6 ± 3.87 µM.

What about the inhibition at 50 µM (AChE [1]) of the same compound?
Its inhibition at 50 µM is 51 ± 0.55%.

And the IC50 (BChE)?
The IC50 was over 50 µM.

What about the “Inhibition ratios for BChE” value (BChE; 50 μmol/L compound, mean±SEM of two experiments, BChE from equine serum) of the same compound?
Its value is 39.20±5.64%.

And the inhibition at 50 µM (BChE)?
The inhibition at 50 µM was 39.2%.

With O=c1c(-c2ccc(O)cc2)coc2cc(O)cc(O)c12 [Genistein, reference compound] as the compound, how does the IC50 (AChE [1]) read?
Its IC50 is over 100 µM.

And the inhibition at 100 µM (AChE [1]; read-out: Inhibition of AChE activity)?
Its inhibition at 100 µM is under 50%.

What about the IC50 (BChE) of the same compound?
Its IC50 is over 100 µM.

For Nc1c2c(nc3ccccc13)CCCC2 [Tacrine, reference compound], which “Inhibition ratios for HepG-2 cell viability” value (HepG-2 cells) is on record?
Its value is 57.35%.
